Test results reported in ChEMBL document CHEMBL3244161, “Azabicycloalkanes as analgetics. 3. Structure-activity relationships of 1-phenyl-6-azabicyclo[3.2.1]octanes and absolute stereochemistry of (+)-1-(3-hydroxyphenyl)-6-methyl-6-azabicyclo[3.2.1]octane and its 7-endo-methyl derivative” (J Med Chem, 1977).
Calls of active or inactive are those of the source. The calls are words filed in the database; no cut-off is given here.

Legend:
Mus musculus [1] = test: Analgesic activity in mouse assessed as inhibition of AcOH-induced writhing up to 22.5 mg/kg, sc; type: functional, organism-based; design: dose 22.5 mg/kg
[2] = (§1) Acute toxicity in sc dosed mouse; type: organism-based; conditions: in vivo
Oryctolagus cuniculus [3] = test: Narcotic antagonist activity in iv dosed rabbit assessed as inhibition of morphine-induced respiratory depression; type: functional
Method in brief: (§2)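 Rabbits given test compound iv; read-out is antagonism of morphine-induced respiratory depression; expressed as AD50 in mg/kg or as % antagonism at a fixed dose.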

Mus musculus [4] = test: Analgesic activity in sc dosed mouse assessed as inhibition of AcOH-induced writhing; type: functional
Mus musculus [5] = test: Analgesic activity in mouse assessed as inhibition of AcOH-induced writhing up to 10 mg/kg, sc; type: functional, organism-based; design: dose 10 mg/kg
Oryctolagus cuniculus [6] = test: Narcotic antagonist activity in rabbit assessed as inhibition of morphine-induced respiratory depression at 5 mg/kg, iv; type: functional; method in brief: as §2
Oryctolagus cuniculus [7] = test: Narcotic antagonist activity in rabbit assessed as inhibition of morphine-induced respiratory depression up to 1 mg/kg, iv; type: functional, organism-based; design: dose 1 mg/kg; method in brief: as §2
Rhesus monkey [8] = test: Suppression of abstinence syndrome in morphine-dependent rhesus monkey at 8 mg/kg; type: functional, organism-based; design: dose 8 mg/kg; conditions: Macaca mulatta
Mus musculus [9] = test: Analgesic activity in sc dosed mouse by hot-plate method; type: functional
Mus musculus [10] = test: Analgesic activity in sc dosed mouse assessed as time duration of activity by hot-plate method; type: functional
Mus musculus [11] = test: as §1; type: organism-based; conditions: in vivo
Mus musculus [12] = test: Analgesic activity in mouse by hot-plate method up to 100 mg/kg, sc; type: functional, organism-based; design: dose 100 mg/kg
Rhesus monkey [13] = test: Narcotic antagonist activity in morphine-dependent rhesus monkey assessed as mild to moderate abstinence at 5 to 20 mg/kg; type: functional, organism-based; conditions: Macaca mulatta
Method in brief: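 Compound given to nonwithdrawn morphine-dependent monkeys; scored as precipitation of abstinence syndrome, with severity graded from mild to severe over the stated dose range.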

Rhesus monkey [14] = test: Suppression of abstinence syndrome in morphine-dependent rhesus monkey at 5 mg/kg; type: functional, organism-based; design: dose 5 mg/kg; conditions: Macaca mulatta
[15] = Mus musculus, sc, read-out: ED50

Row | SMILES | LD50 [2] [mg/kg] | AD50 (Oryctolagus cuniculus [3]) [mg/kg] | ED50 (Mus musculus [4]; [15]) [mg/kg] | also measured
1 | O=C(O)C(=O)O.Oc1cccc(C23CCCC(C2)N(CCc2ccccc2)C3)c1 (racemic) | > 100 | – | – | Activity (Mus musculus [1]): inactive
2 | Cl.Oc1cccc(C23CCCC(C2)N(C/C=C/c2ccccc2)C3)c1 (racemic) | > 100 | 0.96 | – | Activity (Mus musculus [1]): inactive
3 | Cl.O=C(CCN1CC2(c3cccc(O)c3)CCCC1C2)c1ccccc1 (racemic) | 184 | – | 10.1 | –
4 | Cl.O=C(CCCN1CC2(c3cccc(O)c3)CCCC1C2)c1ccccc1 (racemic) | > 100 | – | 5.2 | –
5 | Cl.O=C(CCCN1CC2(c3cccc(O)c3)CCCC1C2)c1ccc(F)cc1 (racemic) | > 100 | – | 2 | –
6 | CCN1C2CCCC(c3cccc(O)c3)(C2)C1C.Cl (racemic) | > 30 | – | – | Activity (Mus musculus [1]): inactive
7 | CCCN1C2CCCC(c3cccc(O)c3)(C2)C1C.Cl (racemic) | > 30 | 0.03 | – | Activity (Mus musculus [1]): inactive
8 | CCCCN1C2CCCC(c3cccc(O)c3)(C2)C1C.Cl (racemic) | > 30 | – | – | Activity (Mus musculus [5]): inactive
9 | CCCCCN1C2CCCC(c3cccc(O)c3)(C2)C1C.Cl (racemic) | 36.7 | – | 1.5 | inhibition (Oryctolagus cuniculus [6]): inactive
10 | CCCCCCN1C2CCCC(c3cccc(O)c3)(C2)C1C.Cl (racemic) | 25.4 | – | 0.27 | inhibition (Oryctolagus cuniculus [7]): inactive
11 | C=CCN1C2CCCC(c3cccc(O)c3)(C2)C1C.Cl (racemic) | > 30 | 0.17 | 22.5 | –
12 | Br.CC(C)=CCN1C2CCCC(c3cccc(O)c3)(C2)C1C (racemic) | > 30 | 0.086 | 15 | –
13 | C#CCN1C2CCCC(c3cccc(O)c3)(C2)C1C.Cl (racemic) | > 100 | 0.19 | 22.5 | –
14 | CC(=O)Oc1cccc(C23CCCC(C2)N(C)C3C)c1 (racemic) | – | – | – | Activity (Rhesus monkey [8]): inactive
15 | Br.CC1N(C)C2CCCC1(c1cccc(O)c1)C2 (racemic; 8) | 113 | 2.6 | – | ED50 (Mus musculus [4]): 4.5 mg/kg; ED50 (Mus musculus [9]; [15]): 8 mg/kg; Time (Mus musculus [10]): 127 min
16 | Br.CC1N(C)C2CCCC1(c1cccc(O)c1)C2 (racemic; 9) | – | – | 4.9 | LD50 (Mus musculus [11]): 113.5 mg/kg

Row | SMILES | LD50 [2] [mg/kg] | AD50 (Oryctolagus cuniculus [3]) [mg/kg] | ED50 (Mus musculus [4]; [15]) [mg/kg] | also measured
17 | CC1C2CCCC1(c1cccc(O)c1)CN2C (racemic; 13) [listing 1 of 2 here] | > 30 | 1.1 | – | –
18 | CC1C2CCCC1(c1cccc(O)c1)CN2C (racemic; 13) [listing 2 of 2 here] | – | – | – | Activity (Mus musculus [5]): inactive
19 | Br.CC1C2CCCC1(c1cccc(O)c1)C(C)N2C (racemic; 14) | > 30 | – | – | –
20 | CC1C2CCCC1(c1cccc(O)c1)C(C)N2C (racemic; 14) | – | – | – | Activity (Mus musculus [5]): inactive
21 | CC1C2CCCC1(c1cccc(O)c1)CN2C (racemic; 15) [listing 1 of 2 here] | – | 0.18 | – | –
22 | CC1C2CCCC1(c1cccc(O)c1)CN2C (racemic; 15) [listing 2 of 2 here] | – | – | – | Activity (Mus musculus [5]): inactive
23 | CC1C2CCCC1(c1cccc(O)c1)C(C)N2C (racemic; 16) | – | – | – | Activity (Mus musculus [5]): inactive
24 | CC(=O)Oc1cccc(C23CCCC(C2)N(C)C3C)c1.Cl (single isomer, unassigned; (+)) | – | – | 2.4 | ED50 (Mus musculus [9]): 3.6 mg/kg; LD50 (Mus musculus [11]): 129.5 mg/kg
25 | CC(=O)Oc1cccc(C23CCCC(C2)N(C)C3C)c1.Cl (single isomer, unassigned; (-)) | – | – | – | LD50 (Mus musculus [11]): 113.5 mg/kg
26 | CC(=O)Oc1cccc(C23CCCC(C2)N(C)C3C)c1 (single isomer, unassigned; (-)) | – | – | – | Activity (Mus musculus [1]): inactive; Activity (Mus musculus [12]): inactive; Activity (Rhesus monkey [13]): Active; Activity (Rhesus monkey [14]): inactive
27 | COc1ccc2c3c1O[C@H]1[C@@H](O)C=C[C@H]4[C@@H](C2)N(C)CC[C@@]341.COc1ccc2c3c1O[C@H]1[C@@H](O)C=C[C@H]4[C@@H](C2)N(C)CC[C@@]341.O.O=P(O)(O)O.O=P(O)(O)O [CODEINE PHOSPHATE] | 231 | – | 9.5 | ED50 (Mus musculus [9]; [15]): 7.5 mg/kg
28 | CCOC(=O)C1(c2ccccc2)CCN(C)CC1.Cl [MEPERIDINE HYDROCHLORIDE] | 273 | – | 4.5 | ED50 (Mus musculus [9]; [15]): 4.7 mg/kg
29 | CN1CC[C@]23c4c5ccc(O)c4O[C@H]2[C@@H](O)C=C[C@H]3[C@H]1C5.Cl [MORPHINE HYDROCHLORIDE] | – | – | 0.8 | ED50 (Mus musculus [9]; [15]): 1.2 mg/kg
30 | C=CCN1CC[C@]23c4c5ccc(O)c4O[C@H]2[C@@H](O)C=C[C@H]3[C@H]1C5.Cl [NALORPHINE HYDROCHLORIDE] | – | 0.16 | – | –
31 | C=CCN1CC[C@]23c4c5ccc(O)c4O[C@H]2C(=O)CC[C@@]3(O)[C@H]1C5.Cl [NALOXONE HYDROCHLORIDE] | – | 0.0044 | – | –
32 | CC(C)=CCN1CCC2(C)c3cc(O)ccc3CC1C2C.Cl (stereo unspecified) [PENTAZOCINE HYDROCHLORIDE] | 190 | 1.5 | 4.5 | ED50 (Mus musculus [9]; [15]): 12.3 mg/kg
